Calls of active or inactive are those of the source. Cut-off read from the data, not from the text of the source, unless noted: active = inhibition above about 30%; inactive = the rest.
Tests used:
[1] = HUVEC growth inhibition – cell-based, human, primary screen (AID 575;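 active = viability at or below 30% in both replicate assays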;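 note: 100% = median of untreated cell wells with 0.1% DMSO on each plate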); settings: HUVEC proliferation, CellTiter-Glo luminescence, 72 h; at 10 µM; stronger effect = lower value
How it was run: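 Assay system: Primary human umbilical vein endothelial cells | Quantity: 1250 cells per well | Medium: Supplemented EBM, 2% fetal bovine serum | Detection: CellTiter-Glo luminescence measuring cellular ATP | Read-out: % viability vs DMSO wells | Plate: Collagen-coated 384-well format | Times: 72 h exposure, 37 °C, 5% CO2, 30 min RT equilibration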

[2] = growth inhibitors of H69AR lung tumor, primary screen, human, duplicate replicates (AID 580;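 active = viability at or under a set limit in both replicates, limit being median viability minus 3 SD, cut at about 48% in these data, passing the limit was not always enough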;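 note: 100% = mean luminescence of untreated wells and 0% = no signal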); settings: H69AR lung tumor cells viability, ATP luminescence, 72 h; at 10 µM; stronger effect = lower value
[3] = reversal of MRP1-mediated doxorubicin resistance, pilot screen, H69AR cells, doxorubicin co-treatment (AID 601;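 active = viability loss from added drug above about 55%, and viability with drug at most 40%, in both replicates, limit read from the data, passing the limit was not always enough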); settings: CellTiter-Glo, 72 h, at 10 µM; for differential viability (reversal): stronger effect = higher value
[4] = 384-well plate pilot, post-Golgi transport modulator project, inhibition of yeast transport mutant growth (AID 636; in the data active = inhibition above about 31%); settings: absorbance 615 nm, about 18 h, stronger effect = higher value
[5] = growth suppression of yeast trafficking mutant, preliminary HTS, modulators of trafficking downstream of Golgi apparatus project, 1536-format plate, OD 615 nm (AID 637); settings: yeast transport mutant growth, absorbance 615 nm, 18 h; stronger effect = higher value
[6] = H69AR cells + 2 uM doxorubicin, measured here: viability with 2 uM doxorubicin, stronger effect = lower value
[7] = H69AR cells, compound alone cytotoxicity

SMILES | viability [1] | viability [2] | differential viability (reversal) ([3]; H69AR cells + 2 uM doxorubicin) | viability [3, 6] | viability [3, 7] | inhibition [4] | inhibition [5]
COC(=O)Cn1c(=O)c2c(nc(Br)n2CC(=O)OC)n(C)c1=O | 91.6% (inactive) | 86.5% (inactive) | 6.83% (inactive) | 79.7% | 86.5% | -4.53% (inactive) | -0.79% (inactive)
Cn1nc(-c2ccc(C(=O)NCC3CCCO3)cc2)c2ccccc2c1=O (stereo not drawn) | 88.3% (inactive) | 84.7% (inactive) | 13.5% (inactive) | 71.2% | 84.7% | -3.12% (inactive) | 7.14% (inactive)
CCOc1cc(S(=O)(=O)NCc2ccc3c(c2)OCO3)ccc1F | 95.4% (inactive) | 97.9% (inactive) | 4.41% (inactive) | 93.5% | 97.9% | -4.8% (inactive) | 4.76% (inactive)
CCOC(=O)c1sc(NS(=O)(=O)c2ccc(NC(C)=O)cc2)nc1C | 112% (inactive) | 96% (inactive) | 7.92% (inactive) | 88.1% | 96% | -1.97% (inactive) | 2.22% (inactive)
CCOC(=O)C1C(=O)OC(C)(C)C1C(C)C(=O)c1ccc(OC)cc1 (stereo not drawn) | 112% (inactive) | 96% (inactive) | 3.24% (inactive) | 92.7% | 96% | -0.39% (inactive) | 18.6% (inactive)
Cc1cc(NC(=O)C2CCCC2)nc2c1c(=O)oc1ccccc12 | 60.3% (inactive) | 62.8% (inactive) | -24.9% (inactive) | 87.8% | 62.8% | -5.45% (inactive) | 3.49% (inactive)
CSc1ccccc1NC(=O)c1noc2c1CCC2 | 77.8% (inactive) | 90.2% (inactive) | 1.63% (inactive) | 88.5% | 90.2% | -3.38% (inactive) | -3.49% (inactive)
N#CCCn1cnc2ccccc21 | 108% (inactive) | 104% (inactive) | 3.56% (inactive) | 100% | 104% | 0.52% (inactive) | -3.97% (inactive)
COC(=O)c1c(NC(=O)C2CC=CCC2C(=O)O)sc(C(N)=O)c1C (stereo not drawn) | 75.4% (inactive) | 98.2% (inactive) | 4.23% (inactive) | 94% | 98.2% | -7.76% (inactive) | -6.03% (inactive)
c1ccc(Cn2nnnc2C(c2ccccn2)N2CCOCC2)cc1 (stereo not drawn) | 107% (inactive) | 94.3% (inactive) | -2.14% (inactive) | 96.5% | 94.3% | -3.25% (inactive) | -6.51% (inactive)
O=C(c1cc(-c2cccs2)on1)N1CCc2ccccc2C1 | 103% (inactive) | 104% (inactive) | 21.8% (inactive) | 81.8% | 104% | -2.24% (inactive) | -0.48% (inactive)
Nc1nc(SCc2ccc(Cl)cc2Cl)n[nH]1 | 85.8% (inactive) | 92.5% (inactive) | 4.17% (inactive) | 88.3% | 92.5% | -7.47% (inactive) | 0.79% (inactive)
CC(C)(C)OC(=O)N1CCN(c2ccc(NC(=O)c3cc4ccccc4oc3=O)cc2)CC1 | 103% (inactive) | 93% (inactive) | 8.14% (inactive) | 84.8% | 93% | -5.45% (inactive) | 1.59% (inactive)
COc1ccc2oc(C)c(C(=O)Cn3ccnc3)c2c1 | 92.8% (inactive) | 87.8% (inactive) | -2.3% (inactive) | 90.1% | 87.8% | 1.69% (inactive) | 24.8% (inactive)
Cc1cccc(OCC(=O)Nc2ccccc2N2CCN(C(=O)C(C)C)CC2)c1C | 88.3% (inactive) | 88.8% (inactive) | 2.79% (inactive) | 86% | 88.8% | -1.95% (inactive) | 4.13% (inactive)
O=C(NCc1n[nH]c(=S)n1-c1ccc(F)cc1)c1ccco1 | 102% (inactive) | 96.2% (inactive) | 6.98% (inactive) | 89.2% | 96.2% | -0.53% (inactive) | -1.11% (inactive)
CC(NC(=O)OCc1ccccc1)C(=O)N1CC(O)CC1C(=O)O (stereo not drawn) | 82.5% (inactive) | 98.5% (inactive) | 17.6% (inactive) | 81% | 98.5% | -0.39% (inactive) | -1.59% (inactive)
CC(=O)NCC(=O)OC(C)C(=O)Nc1ccc(C(C)=O)cc1 (stereo not drawn) | 97.1% (inactive) | 95.2% (inactive) | -2.15% (inactive) | 97.3% | 95.2% | -6.75% (inactive) | -5.4% (inactive)
CCOCCCNC(=O)C1CCN(S(=O)(=O)c2c(C)noc2/C=C\c2ccc(OC)cc2)CC1 | 99.5% (inactive) | 101% (inactive) | -0.205% (inactive) | 101% | 101% | 4.13% (inactive) | -3.65% (inactive)
N#Cc1cnc(SCC(=O)c2ccccc2)nc1N | 95.5% (inactive) | 93.1% (inactive) | 16.2% (inactive) | 76.9% | 93.1% | -6.93% (inactive) | 7.3% (inactive)

SMILES | viability [1] | viability [2] | differential viability (reversal) ([3]; H69AR cells + 2 uM doxorubicin) | viability [3, 6] | viability [3, 7] | inhibition [4] | inhibition [5]
CC(C(=O)N1c2ccc(F)cc2CCC1C)N1C(=O)c2ccccc2C1=O (stereo not drawn) | 114% (inactive) | 91.3% (inactive) | 11.5% (inactive) | 79.8% | 91.3% | -5.26% (inactive) | 8.73% (inactive)
COc1ccc(/C(O)=C2/C(=O)C(=O)N(Cc3cccnc3)C2c2ccncc2)cc1F (stereo not drawn) | 111% (inactive) | 97.4% (inactive) | 3.08% (inactive) | 94.3% | 97.4% | -6.62% (inactive) | 0.16% (inactive)
C=C(C)Cn1c(CCNC(=O)CC)nc2ccccc21 | 100% (inactive) | 104% (inactive) | 12.7% (inactive) | 91.4% | 104% | -3.95% (inactive) | -0.63% (inactive)
Cn1c(=O)c(=O)n(C)c2cc(S(=O)(=O)N3CCCCC3)ccc21 | 111% (inactive) | 100% (inactive) | 16.1% (inactive) | 84.3% | 100% | -3.07% (inactive) | 0.16% (inactive)
COc1ccc(Cc2nc3ccc(S(N)(=O)=O)cc3[nH]2)cc1OC | 106% (inactive) | 99.9% (inactive) | 14.6% (inactive) | 85.4% | 99.9% | -2.86% (inactive) | 0.63% (inactive)
Cc1cc(C)n(-c2ccc3cccc(NS(C)(=O)=O)c3n2)n1 | 14.3% (active) | 27.6% (active) | -22.8% (inactive) | 50.4% | 27.6% | -6% (inactive) | 7.46% (inactive)
Cc1cc(C(=O)N2CCN(C(c3ccccc3)c3ccccc3)CC2)no1 | 121% (inactive) | 89.1% (inactive) | 3.42% (inactive) | 85.7% | 89.1% | -6.18% (inactive) | 0.16% (inactive)
CCOC(=O)C1=C(C)N(C)C(C)=C(C(=O)OCC)C1c1cccnc1 | 97.5% (inactive) | 92.4% (inactive) | 0.9% (inactive) | 91.5% | 92.4% | 0.79% (inactive) | -1.75% (inactive)
Cc1cc(C(F)(F)F)nc(SCC(=O)NC2=NC(=O)C(C)S2)n1 (stereo not drawn) | 96% (inactive) | 100% (inactive) | 16.8% (inactive) | 83.6% | 100% | -2.27% (inactive) | -7.3% (inactive)
N#Cc1nc(COc2ccccc2)oc1NCCN1CCOCC1 | 108% (inactive) | 107% (inactive) | 11.7% (inactive) | 95% | 107% | -4.68% (inactive) | 10.5% (inactive)
c1ccc2c(c1)c1c3n2CCNC3CCC1 (stereo not drawn) | 91.1% (inactive) | 91.4% (inactive) | 4.74% (inactive) | 86.7% | 91.4% | -4.13% (inactive) | 0% (inactive)
Cc1ccc(C)c(C(=O)CC2(O)C(=O)Nc3ccccc32)c1 (stereo not drawn) | 109% (inactive) | 105% (inactive) | 17.1% (inactive) | 88% | 105% | -3.6% (inactive) | -7.3% (inactive)
CC(=O)Nc1ccc(NC(=O)c2ccccc2N(C)S(C)(=O)=O)cc1 | 101% (inactive) | 94.9% (inactive) | 3.22% (inactive) | 91.7% | 94.9% | -6.71% (inactive) | -0.79% (inactive)
Cc1ccc(C2C(C#N)=C(N)Oc3cc4c(cc32)OCO4)cc1 (stereo not drawn) | 48.4% (inactive) | 10.2% (active) | -44.2% (inactive) | 54.4% | 10.2% | -4.42% (inactive) | 1.27% (inactive)
Cc1ccc(Cn2ccc(NC(=O)c3noc4c3CCCC4)n2)cc1 | 101% (inactive) | 112% (inactive) | 23.6% (inactive) | 88.6% | 112% | -3.25% (inactive) | 2.86% (inactive)
Nn1cnnc1SCC(=O)Nc1ccc2c(c1)OCCO2 | 97.5% (inactive) | 97.1% (inactive) | -1.08% (inactive) | 98.2% | 97.1% | -4.4% (inactive) | 8.41% (inactive)
CC(CN1CCCCC1)OC(=O)c1ccc(Cl)cc1Cl (stereo not drawn) | 96.7% (inactive) | 92.9% (inactive) | 7.05% (inactive) | 85.9% | 92.9% | 0.53% (inactive) | -3.65% (inactive)
O=C1C2C3C=CC(C3)C2C(=O)N1CNc1ccc(O)cc1 (stereo not drawn) | 93.7% (inactive) | 90.7% (inactive) | -11.8% (inactive) | 102% | 90.7% | 0.13% (inactive) | -4.6% (inactive)
Cc1onc(-c2ccccc2)c1C(=O)N1CCCSC1=Nc1ccccc1 | 76.9% (inactive) | 92.5% (inactive) | 5.92% (inactive) | 86.6% | 92.5% | -4.55% (inactive) | 0.63% (inactive)

From PubChem BioAssay
